Experimental data as given in PMC6677593 (Molecular cancer therapeutics, 2019).
Like-named read-outs stand apart in the source and are kept apart here.

Tests used:
TNBC PDX tumors = assay: TNBC patient derived xenograft; format: in vivo, SCID mice; conditions: 10 mg/kg/day s.c. 3 days/week
[1] = test system: LIFR downstream signaling in MDA-MB-231 and BT-549 cells; assay: Western blotting of LIFR downstream signaling; format: cell-based, Human
How it was run: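 After 24 h serum starvation and 1 h pretreatment with test compound (100 nM), cells were stimulated for 10 min with LIF (MDA-MB-231, BT-549), or with OSM or CNTF at 10 ng (BT-549). For downstream kinases, cells were treated with 100 nM. Lysates were made in RIPA with protease/phosphatase inhibitors and blotted with ECL detection. p-STAT3 bands were quantified, normalized to total STAT3 and expressed as fold over control.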

[2] = test system: ALDH+ (CSCs) and ALDH− (non CSCs) cells; assay: Cell Titer-Glo viability of CSCs and non CSCs; format: cell-based, Human; conditions: 3 days
[3] = test system: TNBC cells (BT-549, SUM-159, MDA-MB-231, HCC1937, MDA-MB-468, HCC1806); assay: MTT cell viability assay in TNBC cells; format: cell-based, Human; conditions: read-out: IC50, cell viability of TNBC cells, 5 days
[4] = human
[5] = test system: STAT3-Luc reporter in BT-549 and MDA-MB-231 cells; assay: STAT3-luc reporter gene assay; format: cell-based, Human; conditions: BT-549, EC359 50 nM pretreatment 1 h
How it was run: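 MDA-MB-231 and BT-549 lines stably transduced with a STAT3-firefly luciferase reporter lentivirus were serum-starved for 24 h and pretreated with test compound (50 nM) for 1 h. They were then stimulated with LIF, CTF1, OSM or CNTF at indicated concentrations for 24 h. Lysates in passive lysis buffer were read by dual-luciferase luminescence; n=3.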

Recombinant human LIF = Recombinant human LIF (Homo sapiens, UniProt P15018); assay: Surface plasmon resonance; format: binding; conditions: SPR
Recombinant human LIF, sequence (P15018 23-202): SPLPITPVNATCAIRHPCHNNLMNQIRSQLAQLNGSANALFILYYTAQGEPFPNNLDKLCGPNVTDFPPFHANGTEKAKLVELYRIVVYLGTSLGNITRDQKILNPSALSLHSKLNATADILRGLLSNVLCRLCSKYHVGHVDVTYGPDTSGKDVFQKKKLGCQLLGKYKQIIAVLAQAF

BT-549 cells = assay: MTT cell viability assay on BT-549 cells; format: cell-based, Human; conditions: BT-549 model cells (Fig. 1B)
GR = target: T1, GR (Homo sapiens, UniProt P04150); assay: In vitro steroid receptor binding assays; conditions: receptor binding studies (Fig. 1C)
T1 sequence (P04150 1-777): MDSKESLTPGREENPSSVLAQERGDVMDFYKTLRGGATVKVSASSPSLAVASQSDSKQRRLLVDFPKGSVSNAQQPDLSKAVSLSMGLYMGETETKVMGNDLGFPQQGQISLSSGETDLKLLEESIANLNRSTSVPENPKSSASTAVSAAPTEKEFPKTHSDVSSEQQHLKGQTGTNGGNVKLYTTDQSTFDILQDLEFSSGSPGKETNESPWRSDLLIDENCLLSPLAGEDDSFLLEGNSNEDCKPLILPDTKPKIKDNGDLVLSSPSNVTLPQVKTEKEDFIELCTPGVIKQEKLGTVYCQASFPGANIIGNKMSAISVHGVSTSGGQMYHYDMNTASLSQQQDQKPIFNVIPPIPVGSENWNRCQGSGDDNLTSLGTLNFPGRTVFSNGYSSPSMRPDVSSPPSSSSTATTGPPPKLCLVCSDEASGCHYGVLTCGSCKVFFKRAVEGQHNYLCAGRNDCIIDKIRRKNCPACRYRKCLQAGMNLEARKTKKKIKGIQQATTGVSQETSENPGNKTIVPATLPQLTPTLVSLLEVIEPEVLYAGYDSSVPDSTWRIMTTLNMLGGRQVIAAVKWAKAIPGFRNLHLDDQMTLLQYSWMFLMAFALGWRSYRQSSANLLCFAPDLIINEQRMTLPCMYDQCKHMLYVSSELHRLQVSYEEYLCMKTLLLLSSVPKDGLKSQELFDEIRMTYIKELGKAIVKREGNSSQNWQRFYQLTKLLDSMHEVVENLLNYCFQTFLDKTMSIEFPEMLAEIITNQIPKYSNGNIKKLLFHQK

[6] = test system: MDA-MB-231 and SUM-159 cells; assay: Clonogenic survival assay; format: cell-based, Human; conditions: EC359 20 nM
[7] = test system: MDA-MB-231 and BT-549 cells; assay: Annexin V/PI staining; format: cell-based, Human
[8] = test system: MDA-MB-231 and BT-549 cells; conditions: 72 h
[9] = human; remark: listed apart in the source
[10] = rats
[11] = test system: MDA-MB-231 xenograft tumors; assay: MDA-MB-231 xenograft study; format: in vivo, athymic nude mice; conditions: 5 mg/kg/day s.c. 3 days/week
[12] = test system: salmonella typhimurium strains TA98, TA100, TA1535, TA1537 and E.coli combo; assay: Ames test; conditions: with and without metabolic activation, OECD guideline no.471
[13] = test system: CSCs from MDA-MB-231 and BT-549 cells; assay: Extreme limiting dilution assay; format: cell-based, Human; conditions: 10 days
How it was run: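 ALDH+ CSCs were sorted by ALDEFLUOR flow cytometry and grown in supplemented MammoCult. They were seeded at 100, 50, 20, 10, 5 and 1 cells/well on ultra-low attachment plates with vehicle or test compound. After 10 days, wells with spheres were scored at each density, and stem cell frequency was estimated by ELDA analysis.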

CYP 2D6 = CYP 2D6 (Homo sapiens, UniProt P10635)
CYP 2D6, sequence (P10635 whole entry): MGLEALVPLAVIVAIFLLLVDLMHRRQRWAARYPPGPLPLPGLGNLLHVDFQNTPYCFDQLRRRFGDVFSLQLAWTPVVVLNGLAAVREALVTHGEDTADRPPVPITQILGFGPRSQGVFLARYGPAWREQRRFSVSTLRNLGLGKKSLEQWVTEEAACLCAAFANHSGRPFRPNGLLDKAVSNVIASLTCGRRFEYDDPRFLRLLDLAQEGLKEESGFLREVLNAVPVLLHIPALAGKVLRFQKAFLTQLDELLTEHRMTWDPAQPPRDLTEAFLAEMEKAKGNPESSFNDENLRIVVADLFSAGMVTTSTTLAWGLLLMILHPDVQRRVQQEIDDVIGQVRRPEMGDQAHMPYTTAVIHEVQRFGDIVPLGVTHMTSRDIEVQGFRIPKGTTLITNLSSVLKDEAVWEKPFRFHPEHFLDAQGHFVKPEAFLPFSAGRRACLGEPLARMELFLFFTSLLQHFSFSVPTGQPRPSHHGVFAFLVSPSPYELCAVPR

[14] = test system: MDA-MB-231 and BT-549 cells; assay: Matrigel invasion chamber assay; format: cell-based, Human; conditions: EC359 25 nM, 22 h
[15] = human; remark: listed apart in the source
[16] = intraperitoneal and oral dosing
[17] = target: T2, glucocorticoid receptor (GR) (Homo sapiens, UniProt P04150); assay: GR antagonism assay; format: biochemical; conditions: read-out: antagonism to GR
T2 sequence (P04150 1-777): T1 sequence (P04150 1-777)

With C#CC(F)(F)[C@]1(O)CC[C@H]2[C@@H]3CCC4=CC(=O)CCC4=C3[C@@H](c3ccc(-c4c(C)cc(C)cc4C)cc3)C[C@@]21C [EC359] the body weight (TNBC PDX tumors) was “did not affected”, the “proliferating cells (Ki-67) in PDX tumors” value (TNBC PDX tumors) was “fewer proliferating cells” and the “tumor progression (tumor volume)” value (TNBC PDX tumors) was “significantly reduced”. The “STAT3 activation by OSM and CNTF (phosphorylation)” value ([1]; BT-549, EC359 100 nM 1 h, then OSM or CNTF 10 ng, 10 min) was “reduced”, the “LIF activation of STAT3 (phosphorylation)” value ([1]; EC359 100 nM 1 h, then LIF 10 min, BT-549 and MDA-MB-231) was “substantially reduced” and the “viability of ALDH+ and ALDH− cells” value [2] was “similarly inhibited”. For the same compound, the IC50 [3] was 0.01 to 0.05 µM, the plasma protein binding [4] was “high” and the “LIF stimulated STAT3 reporter activity” value [5] was “inhibited”. The “OSM, CNTF and CTF1 mediated STAT3 activity” value [5] was “blocked”, the “binding to LIF” value (Recombinant human LIF) was “binding to LIFR, but not LIF” and the “inhibitory activity in cell viability assay” value (BT-549 cells) was “significant inhibitory activity on par with EC330”. For the same compound, the “affinity to GR” value (GR) was “lack of affinity”, the colony formation ability [6] was “significantly reduced” and the “Annexin V positive cells” value [7] was “significantly increased”. The “caspase 3/7 activity” value [8] was “significantly increased”, the plasma stability [9] was “moderate” and the AUC0-inf ([10]; IV 5 mg/kg) was 15.57391 µg·h/mL. For the same compound, the AUC0-last ([10]; IV 5 mg/kg) was 15.54436 µg·h/mL, the T½ ([10]; IV 5 mg/kg) was 3.86 h and the “mean C0” value ([10]; IV 5 mg/kg) was 74.66911 µg/mL. For the same compound, the AUC0-inf ([10]; oral 10 mg/kg) was 3.87682 µg·h/mL, the AUC0-last ([10]; oral 10 mg/kg) was 3.79226 µg·h/mL and the Tmax ([10]; oral 10 mg/kg) was 2.67 h. For the same compound, the “mean Cmax” value ([10]; oral 10 mg/kg) was 0.9195 µg/mL, the “body weights of mice” value [11] was “remained unchanged” and the “proliferating cells (Ki-67 positive cells) in tumors” value [11] was “fewer proliferating cells”. For the same compound, the “tumor progression (tumor volume)” value [11] was “significantly reduced”, the “activation of STAT3 target genes in tumors” value ([11]; RT-qPCR) was “significant decrease” and the “mutagenicity (Ames test)” value [12] was “non-mutagenic”. The “self renewal of CSCs” value [13] was “significantly reduced”, the “CYP 2D6 inhibition” value (CYP 2D6) was “inhibits 2D6” and the invasion potential [14] was “significantly reduced”. The Metabolic stability [15] was “moderate” and the “bioavailability (PK)” value [16] was “Good bioavailability”.

C#CC(F)(F)[C@]1(O)CC[C@H]2[C@@H]3CCC4=CC(=O)CCC4=C3[C@@H](c3ccc(C4CC4)cc3)C[C@@]21C [EC330] showed an IC50 [17] of 0.0798 µM.
